This is an account of results in paper PMC11549336 (Communications Biology, 2024).

The experiment has as its target recombinant Plk1 PBD (Plk1 367-603aa) (Homo sapiens, UniProt P53350). Briefly: Peptide binding assay by isothermal titration calorimetry. Conditions: ITC; listed as pT600/pT608 peptide. The essentials: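 Protein and peptides were dialysed against 50 mM NaP, 150 mM NaCl, 0.5 mM TCEP, pH 7.5, with concentrations set by A280. ITC at 25 °C, 750 rpm stirring. […] Buffer-only controls subtracted; data fitted to a single-site model.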

recombinant Plk1 PBD (Plk1 367-603aa), sequence (P53350 367-603): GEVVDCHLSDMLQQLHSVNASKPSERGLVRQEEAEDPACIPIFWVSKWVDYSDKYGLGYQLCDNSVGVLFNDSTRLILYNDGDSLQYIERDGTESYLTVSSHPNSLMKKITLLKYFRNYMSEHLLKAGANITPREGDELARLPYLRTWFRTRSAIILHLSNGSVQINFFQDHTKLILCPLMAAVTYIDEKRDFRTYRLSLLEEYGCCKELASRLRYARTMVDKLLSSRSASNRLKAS

For “FRNVpTICPNPEDpTCDFARA [BubR1^596-614 (FRNVpTICPNPEDpTCDFARA)]”, the “binding of peptide to recombinant Plk1 PBD, in words” value is recorded as “could not detect any interaction”.
